Measurements published in article PMC9302689 (British Journal of Clinical Pharmacology, 2022).

Legend:
healthy male subjects = assay: NeuroCart saccadic eye movement; format: in vivo, human; conditions: 12-hour post-dose period
Outline: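 Fasted healthy men were tested twice pre-dose and at 0.5–10 h post-dose with the head fixed 58 cm from the screen. Subjects followed a dot jumping about 15 degrees to either side. Fifteen saccades were recorded at random 3–6 s intervals. Peak velocity (deg/s) was averaged over artefact-free saccades. Change from baseline over 12 h was analysed by MMRM against pooled placebo.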

α1A‐adrenoceptor = biological target: T1, α1A‐adrenoceptor (Homo sapiens, UniProt P35348); assay: In vitro binding affinity, α1A-adrenoceptor; conditions: read-out: Ki, α1A-adrenoceptor; preclinical in vitro panel
T1 sequence (P35348 1-466): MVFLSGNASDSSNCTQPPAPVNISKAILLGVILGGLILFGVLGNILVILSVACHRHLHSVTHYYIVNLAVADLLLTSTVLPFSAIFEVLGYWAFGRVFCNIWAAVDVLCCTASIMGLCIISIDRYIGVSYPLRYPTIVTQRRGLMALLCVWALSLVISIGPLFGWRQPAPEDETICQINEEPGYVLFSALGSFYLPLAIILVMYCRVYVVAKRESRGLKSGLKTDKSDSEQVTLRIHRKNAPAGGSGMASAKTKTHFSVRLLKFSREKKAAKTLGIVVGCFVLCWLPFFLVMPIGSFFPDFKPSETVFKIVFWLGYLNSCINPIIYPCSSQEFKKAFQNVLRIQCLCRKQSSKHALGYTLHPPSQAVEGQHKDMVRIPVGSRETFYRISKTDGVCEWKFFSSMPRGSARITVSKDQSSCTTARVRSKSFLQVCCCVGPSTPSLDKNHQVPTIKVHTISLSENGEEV

α1B‐adrenoceptor = biological target: T2, α1B‐adrenoceptor (Homo sapiens, UniProt P35368); assay: In vitro binding affinity, α1B-adrenoceptor; conditions: read-out: Ki, α1B-adrenoceptor; preclinical in vitro panel
T2 sequence (P35368 1-520): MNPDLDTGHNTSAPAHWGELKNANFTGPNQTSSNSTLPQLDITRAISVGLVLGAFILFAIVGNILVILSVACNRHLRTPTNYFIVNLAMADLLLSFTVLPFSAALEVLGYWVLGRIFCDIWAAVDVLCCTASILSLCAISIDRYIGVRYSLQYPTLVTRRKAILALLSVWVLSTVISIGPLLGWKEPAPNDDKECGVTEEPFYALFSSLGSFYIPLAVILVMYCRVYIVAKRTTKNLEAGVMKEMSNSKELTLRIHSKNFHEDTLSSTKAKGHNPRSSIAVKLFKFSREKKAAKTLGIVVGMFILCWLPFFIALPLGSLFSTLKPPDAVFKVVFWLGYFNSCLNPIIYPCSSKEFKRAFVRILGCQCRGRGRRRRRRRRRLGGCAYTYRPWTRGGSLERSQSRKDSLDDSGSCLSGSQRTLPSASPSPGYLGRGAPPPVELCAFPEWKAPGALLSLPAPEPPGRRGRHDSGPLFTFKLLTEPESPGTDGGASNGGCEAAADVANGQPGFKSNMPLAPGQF

neuronal abnormalities = assay: Preclinical test for neuronal abnormalities; format: in vivo; conditions: up to a HED of 3360 mg

## CN1CCC23CCCCC2C1Cc1ccc(C(N)=O)cc13 (stereo not drawn) [ALKS 7119, (9α, 13α)‐17‐methylmorphinan‐3‐carboxamide]
Healthy male subjects; 3 mg single oral dose
  Saccadic peak velocity, LSM CFB: −16.15 deg/s
Healthy male subjects; 10 mg single oral dose
  Saccadic peak velocity, LSM CFB: 1.46 deg/s
Healthy male subjects; 25 mg single oral dose
  Saccadic peak velocity, LSM CFB: 6.12 deg/s
Healthy male subjects; 50 mg single oral dose
  Saccadic peak velocity, LSM CFB: 2.91 deg/s
Healthy male subjects; 75 mg single oral dose
  Saccadic peak velocity, LSM CFB: −5.63 deg/s
Healthy male subjects; 100 mg single oral dose
  Saccadic peak velocity, LSM CFB: 13.25 deg/s
Healthy male subjects; 125 mg single oral dose
  Saccadic peak velocity, LSM CFB: 5.98 deg/s
Healthy male subjects; 150 mg single oral dose
  Saccadic peak velocity, LSM CFB: 18.15 deg/s
Healthy male subjects; 175 mg single oral dose
  Saccadic peak velocity, LSM CFB: 5.26 deg/s
Healthy male subjects; 200 mg single oral dose
  Saccadic peak velocity, LSM CFB: −0.64 deg/s
α1A‐adrenoceptor
  Ki: 0.98 µM
α1B‐adrenoceptor
  Ki: 1.8 µM
Neuronal abnormalities
  Potential to induce neuronal abnormalities: no potential to induce neuronal abnormalities
